Activity data for 44 compounds are collected here from ChEMBL document CHEMBL1152253, “Inhibition of the CRM1-mediated nucleocytoplasmic transport by N-azolylacrylates: structure-activity relationship and mechanism of action” (Bioorg Med Chem, 2008).

The structures appear in SMILES notation. Activity calls are given as the source filed them. The calls are words filed in the database; no cut-off is given here.

Test [1] concerns the target Exportin-1 (Homo sapiens) (UniProt O14980). Put plainly: Inhibition of CRM1-mediated nucleocytoplasmic transport of RevM5 mutant in HEK293 cells assessed as RevM5-GFP nuclear localization at 10 ug/ml after 2 hrs by fluorescence microscopy. In kind it is cell-based. An outline of the steps:
(§1)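 HEK 293T cells in 96-well trays were transfected with pRevM5-GFP by calcium phosphate, and compound was added one day later. RevM5-GFP distribution was scored by fluorescence microscopy 2 h after addition. Mainly nuclear localization was scored positive; cytoplasmic localization was scored negative.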

Test [2] shares this target. Put plainly: Inhibition of CRM1-mediated nucleocytoplasmic transport of RevM5 mutant in HEK293 cells assessed as RevM5-GFP nuclear localization at 2 ug/ml after 2 hrs by fluorescence microscopy. The format is cell-based. An outline of the steps: as §1
Test [3] has the same target. Put plainly: Inhibition of CRM1-mediated nucleocytoplasmic transport of RevM5 mutant in HEK293 cells assessed as RevM5-GFP nuclear localization at 0.08 ug/ml after 2 hrs by fluorescence microscopy. The format is cell-based. The gist of the method:
as §1

Test [4] shares this target. Put plainly: Inhibition of CRM1-mediated nucleocytoplasmic transport of RevM5 mutant in HEK293 cells assessed as RevM5-GFP nuclear localization at 0.4 ug/ml after 2 hrs by fluorescence microscopy. In kind it is cell-based. An outline of the steps: as §1
In test [5] the test system is Human immunodeficiency virus 1. Put plainly: Antiviral activity against HIV1 NL4-3 infected in HEK293T cells assessed as inhibition of virion-associated p24 antigen production after 24 hrs by ELISA. The format is functional, organism-based. The conditions noted are these: HEK-293T. An outline of the steps: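 HEK 293T cells in DMEM with 10% heat-inactivated FCS were transfected with the HIV-1 molecular clone NL4-3 by calcium phosphate. Compounds were added at a range of concentrations. Virus-associated p24 antigen in the supernatant was measured by ELISA 24 h after compound addition.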
Background: An ELISA detects its analyte on a solid surface through an enzyme-linked reagent.

Sequence of Exportin-1 (Homo sapiens) (O14980 whole entry): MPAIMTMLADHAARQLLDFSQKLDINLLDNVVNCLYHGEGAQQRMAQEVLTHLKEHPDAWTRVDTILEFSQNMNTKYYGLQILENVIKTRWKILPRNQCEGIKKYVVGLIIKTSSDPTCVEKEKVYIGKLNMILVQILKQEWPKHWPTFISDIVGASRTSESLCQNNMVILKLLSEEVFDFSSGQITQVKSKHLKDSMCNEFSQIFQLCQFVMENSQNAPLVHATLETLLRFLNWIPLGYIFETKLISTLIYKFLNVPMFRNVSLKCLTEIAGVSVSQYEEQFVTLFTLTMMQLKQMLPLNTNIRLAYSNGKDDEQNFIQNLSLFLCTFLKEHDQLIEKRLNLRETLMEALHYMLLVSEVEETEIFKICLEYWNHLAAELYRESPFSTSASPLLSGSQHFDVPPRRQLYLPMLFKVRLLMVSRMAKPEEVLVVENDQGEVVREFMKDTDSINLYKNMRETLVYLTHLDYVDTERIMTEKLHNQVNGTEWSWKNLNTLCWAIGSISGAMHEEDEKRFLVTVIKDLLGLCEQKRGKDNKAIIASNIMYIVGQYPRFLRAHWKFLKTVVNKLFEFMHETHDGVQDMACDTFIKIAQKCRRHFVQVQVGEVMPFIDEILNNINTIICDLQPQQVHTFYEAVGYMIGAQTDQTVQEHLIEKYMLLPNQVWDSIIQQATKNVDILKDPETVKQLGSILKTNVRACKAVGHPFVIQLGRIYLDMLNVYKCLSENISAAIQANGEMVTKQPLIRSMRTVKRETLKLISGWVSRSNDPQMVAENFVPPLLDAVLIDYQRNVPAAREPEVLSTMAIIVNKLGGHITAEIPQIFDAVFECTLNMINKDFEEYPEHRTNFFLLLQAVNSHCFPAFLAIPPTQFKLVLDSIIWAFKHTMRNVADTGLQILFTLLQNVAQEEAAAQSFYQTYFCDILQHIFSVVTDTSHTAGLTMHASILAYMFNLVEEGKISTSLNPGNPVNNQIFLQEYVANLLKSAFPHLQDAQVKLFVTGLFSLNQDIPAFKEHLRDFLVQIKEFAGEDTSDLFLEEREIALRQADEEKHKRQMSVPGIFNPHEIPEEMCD

Take `CCOC(=O)/C=C\n1nnc(-c2cccc(Br)c2)n1`: the outcome in test [1] and in test [2] was Active. Moreover, in test [3], the result was inactive.
As for `CCOC(=O)/C=C/n1nnc(-c2ccccc2Cl)n1`, the result in test [1] was Active. Besides, the result in test [2], in test [4] and in test [3] was inactive.
For `CCOC(=O)/C=C\n1nnnc1-c1cccc(I)c1`, the result in test [1], in test [2], in test [4] and in test [3] was inactive.
Take `CCOC(=O)/C=C/n1nnnc1-c1cccc(Br)c1`: the outcome in test [2], in test [4] and in test [3] was inactive.
For the compound `c1ccc(-c2nnn[nH]2)cc1`, the outcome in test [1], in test [2], in test [4] and in test [3] was inactive.
On to `CCOC(=O)C=Cn1ccnc1-c1ccccc1`, for which the outcome in test [1], in test [2], in test [4] and in test [3] was inactive.
Turning to `CCOC(=O)/C=C\n1nnc(-c2cccc(I)c2)n1`, the result in test [1] and in test [2] was Active. The result in test [3] was inactive.
Turning to `CCOC(=O)/C=C\n1ncnn1`, the outcome in test [1], in test [2], in test [4] and in test [3] was inactive.
Take `CCOC(=O)/C=C\n1cnc(-c2ccccc2N)n1`: the result in test [1] was Active. Further, the outcome in test [4] and in test [3] was inactive.
Take `CCOC(=O)/C=C\n1nnnc1-c1cccc(Cl)c1`: in test [1], the outcome was Active. Besides, the result in test [2], in test [4] and in test [3] was inactive.
For the compound `CCOC(=O)/C=C/n1cnc(-c2ccccc2)c1`, the outcome in test [2], in test [4] and in test [3] was inactive.
As for `CCOC(=O)/C=C\n1ccc(-c2ccccc2)n1`, the result in test [1], in test [2], in test [4] and in test [3] was inactive.
`CCOC(=O)/C=C\n1nnnc1-c1ccccc1Cl`: the outcome in test [2], in test [4] and in test [3] was inactive.
With `CCOC(=O)/C=C/n1nnc(-c2cccc(Br)c2)n1`, the outcome in test [1] was Active. The outcome in test [4] and in test [3] was inactive.
With `CCOC(=O)/C=C/n1nnnc1-c1cccc(F)c1`, the outcome in test [2], in test [4] and in test [3] was inactive.
For `CCOC(=O)/C=C/n1nnc(-c2ccccc2)n1`, the outcome in test [4] and in test [3] was inactive.
In the case of `CCOC(=O)/C=C\n1nnnc1-c1ccc(Cl)cc1`, the result in test [1] was Active. In addition, the outcome in test [2], in test [4] and in test [3] was inactive.
Regarding `Clc1ccccc1-c1nnn[nH]1`, the result in test [1], in test [2], in test [4] and in test [3] was inactive.
On to `CCOC(=O)/C=C\n1nnc(-c2ccccc2Cl)n1`, for which the outcome in test [1] and in test [2] was Active. Also, the result in test [3] was inactive.
For `CCOC(=O)/C=C\n1cnc(-c2ccccc2)c1`, in test [1], the outcome was Active. Besides, the result in test [4] and in test [3] was inactive.
As to `CCOC(=O)/C=C/n1nnnc1-c1cccc(Cl)c1`, the outcome in test [2], in test [4] and in test [3] was inactive.
Consider `CCOC(=O)/C=C/n1nnnc1-c1ccccc1`, for which the outcome in test [1], in test [2], in test [4] and in test [3] was inactive.
Turning to `Ic1cccc(-c2nnn[nH]2)c1`, the result in test [1], in test [2], in test [4] and in test [3] was inactive.
With `Cc1ccnc2c1NC(=O)c1cccnc1N2C1CC1`, in test [5], the result was inactive.
`CCOC(=O)/C=C/n1ccc(-c2ccccc2)n1`: the outcome in test [1], in test [2], in test [4] and in test [3] was inactive.
As to `CCOC(=O)/C=C\n1nnc(-c2ccccc2)n1`, the outcome in test [1] was Active. The outcome in test [2], in test [4] and in test [3] was inactive.
As to `Brc1cccc(-c2nnn[nH]2)c1`, the outcome in test [1], in test [2], in test [4] and in test [3] was inactive.
Consider `CCOC(=O)/C=C/n1nnc(-c2cc(Cl)ccc2N)n1`, for which the outcome in test [1] and in test [2] was Active. For the same compound, the outcome in test [4] and in test [3] was inactive.
In the case of `CCOC(=O)/C=C\n1nnc(-c2ccc(Cl)cc2)n1`, in test [1], the outcome was Active. Further, the result in test [4] and in test [3] was inactive.
`CCOC(=O)/C=C/n1nnc(-c2ccc(Cl)cc2)n1`: in test [1], the result was Active. Also, the outcome in test [2], in test [4] and in test [3] was inactive.
Turning to `CCOC(=O)/C=C/n1cnc(-c2ccccc2N)n1`, the result in test [1], in test [2], in test [4] and in test [3] was inactive.
As for `CCOC(=O)/C=C/n1nnc(-c2cccc(I)c2)n1`, the result in test [1] was Active. Further, the outcome in test [4] and in test [3] was inactive.
`Clc1ccc(-c2nnn[nH]2)cc1`: the result in test [1], in test [2], in test [4] and in test [3] was inactive.
`CCOC(=O)/C=C\n1nnc(-c2cccc(F)c2)n1`: the result in test [1] and in test [2] was Active. In addition, the outcome in test [3] was inactive.
`CCOC(=O)/C=C\n1nnnc1-c1cccc(Br)c1`: the result in test [1], in test [2], in test [4] and in test [3] was inactive.
For the compound `Nc1cc(Cl)ccc1-c1nnn[nH]1`, the result in test [1], in test [2], in test [4] and in test [3] was inactive.
For the compound `CCOC(=O)/C=C/n1nnnc1-c1cccc(I)c1`, the result in test [2], in test [4] and in test [3] was inactive.
As for `CCOC(=O)/C=C/n1nnc(-c2cccc(F)c2)n1`, the outcome in test [1] was Active. In addition, the outcome in test [2], in test [4] and in test [3] was inactive.
Regarding `CCOC(=O)/C=C\n1nnc(-c2cc(Cl)ccc2N)n1`, the result in test [1], in test [2] and in test [4] was Active. Further, the result in test [3] was inactive.
Turning to `CCOC(=O)/C=C/n1nnnc1-c1ccc(Cl)cc1`, the outcome in test [1], in test [2], in test [4] and in test [3] was inactive.
For the compound `Fc1cccc(-c2nnn[nH]2)c1`, the outcome in test [1], in test [2], in test [4] and in test [3] was inactive.
For the compound `CCOC(=O)/C=C\n1nnnc1-c1cccc(F)c1`, the outcome in test [1], in test [2], in test [4] and in test [3] was inactive.
For the compound `CCOC(=O)/C=C/n1ncnn1`, the outcome in test [1], in test [2], in test [4] and in test [3] was inactive.
Regarding `CCOC(=O)/C=C/n1ccnc1-c1ccccc1`, the outcome in test [1], in test [2], in test [4] and in test [3] was inactive.
